Measured values taken from the EternaBench riboswitch data.

Tested on: MS2 coat protein
Experiment: apparent Kd, MS2 coat protein; higher = weaker binding; RNA-MaP array; FMN 200 µM where present
Method in brief: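 Green signal from SNAP-549-labelled MS2 coat protein was normalised to red-channel RNA signal and to the median Fmax of control clusters. The protein was titrated from 0.7 or 1.5 nM, doubling to 3 µM, without and then with constant ligand, over designs transcribed by stalled E. coli RNA polymerase on Illumina sequencing-chip clusters, in 100 mM Tris-HCl pH 7.5, 80 mM KCl, 4 mM MgCl2, BSA, DTT, yeast tRNA and Tween-20. The apparent Kd is the median of filtered per-cluster binding-curve fits.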

[1] = designed as: OFF switch for flavin mononucleotide, no ligand
[2] = ligand present: flavin mononucleotide, designed as: OFF switch for flavin mononucleotide
[3] = designed as: ON switch for flavin mononucleotide, no ligand
[4] = ligand present: flavin mononucleotide, designed as: ON switch for flavin mononucleotide

Sequence	apparent Kd [1]	apparent Kd [2]	apparent Kd [3]	apparent Kd [4]
GCUUGUGUUGAGGAUAUGCGCCGGCUCGCUGGCGCAGAAGGCGGCACAUGAGGAUCACCCAUGUCAGUUCGCGA	27.5 nM	255 nM		
AAAAAGUGAGGAUAUACGGUGUGGAGUAGACACAACCAGACGUAGAAGGCACAUGAGGAUCACCCAUGUCCAAA	24.1 nM	21.4 nM		
UAGUAUAAGGGCAUUAAACAUGAGGAUCACCCAUGUACGUUAGAGGAUAUGCAUUACAGUUGAGAGUAGAAGGUUAGAGAAGGG	44.4 nM	45.3 nM		
GACCCAAAUGAGAAGGUGUGUAUAAAUUAUGUACAAGGAUAUCGGUCGAGCGUGUUGACAUGAGGAUCACCCAUGUUGUGGGUU			139 nM	56.2 nM
GCAGCCGAUGCAGGAUAUCAGCACGUGUAGUGCUGAGAAGGGCACAUGAGGAUCACCCAUGUGAUCAAUUAAUAUCGAUGCUGC	6.56 nM	14.3 nM		
AAUACGUCAGGAUAUCUGAUGUCUAACUUCGGUUAGACAUCAGAGAAGGGACAUGAGGAUCACCCAUGUAUAAA	51.1 nM	44.9 nM		
GGACGUGACAUUAACAUGAGGAUCACCCAUGUCAAAAGACAUGAGGAUAUGGAUCCGAAAAGGAUCCAGAAGGCAUGCACGUCC			587 nM	37.1 nM
ACAUGAGGAUCACCCAUGUAGAAUGAAGAAGGUAGAUACUUGAGGAUCACCCAUGUACAUGGGACUAAGGAUAUUCUAAUAAUU			144 nM	105 nM
CCCGCCCGCCCGCACGCGGAGCGACGAGAAGGUACACAUGAGGAUCACCCAUGUCGAGUGGGAGGUAAGGAUAUUGGACGGCGG			106 nM	93.3 nM
AUUUGAAGGUAGAAGGGUGACAUGAGGAUCACCCAUGUGCGAGCAUCGGACGAAGAUGGCUCGCCACAGGAUAUACCUUCAAAU			36.7 nM	46.3 nM
CCCACGUGUGCAGGAUAUCCCACGAGCACAACAUGAGGAUCACCCAUGUACCUGAGUCUCGGAACGGAGAAGGGUACAUGUUAU			72.4 nM	69.1 nM
CGCUAUGACAUAGGAUAUUGAUACAUGAGGAUCACCCAUGUCAACCAUGAAGCUCGAUUUGUUGACAAGAAGGAUGUGGUAGCG			165 nM	44.7 nM
GUUACACAUGAGGAUCACCCAUGUAAGGAUAUGCUGCGGUCGCGCUGACGUGACUGCAGCAGAAGGUACAAAUG	77.4 nM	92.1 nM		
GGAUCAUGAGGAUAUCGAGGUUAGUACAUGAGGAUCACCCAUGUUAUCCAGGUCUCGUUUCGAGAAGGCAUGAUCC	21.5 nM	29.9 nM		
AUCGUUGGAGGAUAUGCUUGGAAAAAAAAAAAAAAAAAAAAACAUGAGGAUCACCCAUGUAGAAGGUCAAUGGA	52.6 nM	47.2 nM		
AGUGUGUGGCAGGAUAUUCUGUUGGUUCGGGCAGAAGAAGGGUCUACAUGAGGAUCACCCAUGUAAGCGGUUGA	205 nM	486 nM		
GCACGGUAUGUAGGAUAUGCAUAGCAUUGCUAUGCAGAAGGACAUGAGGAUCACCCAUGUAUGUAUUCCAUACAAUUCCCGUGC	5.41 nM	5.82 nM		
GGUUGGCGAGGAUAUACAUGAGGAUCACCCAUGUGAGAGAAAAAAGUGAGAACGAAAAGUAGAAGGCGCUGACG	43.5 nM	176 nM		
GUCCUACAUGAGGAUCACCCAUGUCAGGAUAUGUAGCGUCCGGGCCAUAAGGCUCGGAGCAGAAGGGACAGGUG	13.8 nM	18.2 nM		
GCGAAGAACGAGAAGGCCACUACAUGAGGAUCACCCAUGUCGUGGAGUAUUGGAGGAUAUCGAUCGGCGUCUCAUGAGGACAUA	5.73 nM	5.61 nM		
UUCAGCUCGUGAGGAUAUACAUGUGCUGGAAACAGCACUAAUUAAUUCACAUGAGGAUCACCCAUGUAGAAGGCACGAGCUGAG	15.7 nM	18.1 nM		
